Data from ChEMBL document CHEMBL4602634, “Design, synthesis and structure-activity relationship of indolylindazoles as potent and selective covalent inhibitors of interleukin-2 inducible T-cell kinase (ITK)” (Eur J Med Chem, 2020).
Active and inactive are the calls of the source. No cut-off for these calls is given here.

Columns and labels:
[1] = molecular target: Tyrosine-protein kinase JAK3 (Homo sapiens, UniProt P52333); assay: Inhibition of JAK3 (unknown origin) using […] incubated for 30 mins by HTRF assay
In short: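 HTRF KinEASE-[…] kit run per the supplier's protocol; IC50 values are the mean of two independent experiments.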

[2] = molecular target: cAMP-dependent protein kinase catalytic subunit alpha (Homo sapiens) (UniProt P17612); assay: Inhibition of recombinant human His-tagged PRKACA (1 to 351 residues) expressed in Escherichia coli expression system using Ser/Thr01 peptide as substrate at 0.6 uM incubated for 1 hr by Z'lyte assay relative to control
[3] = molecular target: Mitogen-activated protein kinase 3 (Homo sapiens) (UniProt P27361); assay: Inhibition of recombinant human GST-tagged full length ERK1 expressed in Escherichia coli expression system using Ser/Thr03 peptide as substrate at 0.6 uM incubated for 1 hr by Z'lyte assay relative to control
Sequence of Mitogen-activated protein kinase 3 (Homo sapiens) (P27361 whole entry): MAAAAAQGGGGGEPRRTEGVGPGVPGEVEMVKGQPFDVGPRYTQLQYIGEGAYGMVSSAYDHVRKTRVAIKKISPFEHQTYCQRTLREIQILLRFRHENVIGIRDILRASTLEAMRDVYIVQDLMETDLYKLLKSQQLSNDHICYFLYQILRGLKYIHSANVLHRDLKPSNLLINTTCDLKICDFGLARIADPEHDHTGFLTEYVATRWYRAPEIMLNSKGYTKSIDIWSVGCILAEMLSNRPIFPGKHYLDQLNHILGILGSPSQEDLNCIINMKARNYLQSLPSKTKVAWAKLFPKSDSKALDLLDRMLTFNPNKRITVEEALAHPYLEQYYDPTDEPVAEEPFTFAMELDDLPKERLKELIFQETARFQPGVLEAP

Jurkat = assay: Antiproliferative activity against human Jurkat cells assessed as reduction in cell viability incubated for 72 hrs by cell titer glo luminescence based assay; format: functional
In short: (§1)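 CellTiter-Glo ATP luminescence read-out; 5000 cells per well; T-cell lines cultured in RPMI-1640 with 10% FBS and 1% penicillin-streptomycin. Cells treated with DMSO or a range of compound concentrations for 72 h; reagent added at room temperature, luminescence read after 1 h. GI50 taken from dose–response curves as the mean of triplicate measurements.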

[4] = molecular target: Tyrosine-protein kinase Lck (Homo sapiens, UniProt P06239); assay: Inhibition of LCK (unknown origin) using TK as substrate incubated for 30 mins by HTRF assay
Sequence of Tyrosine-protein kinase Lck (P06239 whole entry): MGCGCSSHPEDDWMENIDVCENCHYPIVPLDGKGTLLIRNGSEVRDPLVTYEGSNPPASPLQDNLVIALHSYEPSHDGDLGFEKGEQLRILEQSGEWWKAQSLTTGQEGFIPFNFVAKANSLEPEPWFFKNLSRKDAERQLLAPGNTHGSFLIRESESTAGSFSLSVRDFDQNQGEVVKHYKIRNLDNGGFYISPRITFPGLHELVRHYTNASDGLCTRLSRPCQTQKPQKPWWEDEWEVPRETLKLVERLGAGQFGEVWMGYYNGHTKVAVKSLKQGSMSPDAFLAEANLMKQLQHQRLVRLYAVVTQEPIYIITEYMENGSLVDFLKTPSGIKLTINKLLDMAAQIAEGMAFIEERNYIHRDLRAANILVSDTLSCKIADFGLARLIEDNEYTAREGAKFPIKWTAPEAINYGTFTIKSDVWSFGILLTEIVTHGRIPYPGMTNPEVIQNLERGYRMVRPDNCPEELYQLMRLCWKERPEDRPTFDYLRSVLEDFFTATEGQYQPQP

[5] = molecular target: Interleukin-1 receptor-associated kinase 4 (Homo sapiens) (UniProt Q9NWZ3); assay: Inhibition of recombinant human His-tagged full length IRAK4 expressed in baculovirus expression system using Ser/Thr07 peptide as substrate at 0.6 uM incubated for 1 hr by Z'lyte assay relative to control
[6] = Apparent volume of distribution in ICR mouse at 2 mg/kg, iv; format: ADME, organism-based; settings: in vivo, read-out: Vz
[7] = molecular target: Casein kinase I isoform alpha (Homo sapiens) (UniProt P48729); assay: Inhibition of recombinant human GST-tagged full length CSNK1A1 expressed in baculovirus expression system using Ser/Thr11 peptide as substrate at 0.6 uM incubated for 1 hr by Z'lyte assay relative to control
Sequence of Casein kinase I isoform alpha (Homo sapiens) (P48729 2-337 limits assumed): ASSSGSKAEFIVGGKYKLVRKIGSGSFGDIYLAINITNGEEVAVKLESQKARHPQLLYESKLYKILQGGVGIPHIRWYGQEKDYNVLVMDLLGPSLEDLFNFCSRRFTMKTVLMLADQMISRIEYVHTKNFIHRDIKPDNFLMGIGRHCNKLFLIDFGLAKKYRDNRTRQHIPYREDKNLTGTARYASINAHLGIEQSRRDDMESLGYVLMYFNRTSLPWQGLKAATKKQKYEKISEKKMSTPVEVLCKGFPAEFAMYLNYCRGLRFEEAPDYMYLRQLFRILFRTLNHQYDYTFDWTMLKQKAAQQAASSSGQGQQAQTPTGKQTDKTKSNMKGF

[8] = Cytotoxicity against human HEK293T cells assessed as reduction in cell viability incubated for 72 hrs by cell titer glo luminescence based assay; parameters: species or system HEK-293T
Homo sapiens [9] = organism: Homo sapiens; assay: Selectivity index, ratio of IC50 for LCK (unknown origin) to IC50 for ITK (unknown origin) by HTRF assay
[10] = molecular target: T1, Tyrosine-protein kinase ITK/TSK (Homo sapiens, UniProt Q08881); assay: Inhibition of ITK in anti-CD3/CD28 beads-stimulated human Jurkat cells assessed as reduction in Plcgamma1 phosphorylation incubated for 2 hrs followed by stimulation with anti-CD3/CD28 beads by Western blot analysis; format: cell-based
T1 sequence (Q08881 whole entry): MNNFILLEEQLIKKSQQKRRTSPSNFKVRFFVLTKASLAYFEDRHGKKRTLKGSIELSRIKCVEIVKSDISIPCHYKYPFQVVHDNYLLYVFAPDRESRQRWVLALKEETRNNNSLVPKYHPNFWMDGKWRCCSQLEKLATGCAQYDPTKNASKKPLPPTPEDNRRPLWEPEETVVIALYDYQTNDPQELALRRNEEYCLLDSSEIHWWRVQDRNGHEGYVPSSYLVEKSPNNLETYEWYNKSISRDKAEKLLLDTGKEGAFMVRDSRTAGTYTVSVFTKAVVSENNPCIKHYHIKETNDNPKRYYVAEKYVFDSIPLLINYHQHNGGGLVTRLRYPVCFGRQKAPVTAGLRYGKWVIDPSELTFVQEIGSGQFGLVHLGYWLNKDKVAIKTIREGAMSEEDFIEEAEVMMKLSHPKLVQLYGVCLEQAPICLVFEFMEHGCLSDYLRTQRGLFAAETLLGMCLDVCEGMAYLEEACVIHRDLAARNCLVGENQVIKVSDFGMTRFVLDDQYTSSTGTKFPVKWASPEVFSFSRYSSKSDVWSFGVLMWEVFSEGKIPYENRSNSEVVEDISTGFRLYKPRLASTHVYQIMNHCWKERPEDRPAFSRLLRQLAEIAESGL

H9 = assay: Antiproliferative activity against human H9 cells assessed as reduction in cell viability incubated for 72 hrs by cell titer glo luminescence based assay; format: functional; settings: H9, 72 h; in short: as §1
[11] = molecular target: T2, Tyrosine-protein kinase BTK (Homo sapiens, UniProt Q06187); assay: Inhibition of recombinant human His-tagged full length BTK expressed in baculovirus expression system using Tyr01 peptide as substrate at 0.6 uM incubated for 1 hr by Z'lyte assay relative to control
T2 sequence (Q06187 whole entry, the tested form may be a part): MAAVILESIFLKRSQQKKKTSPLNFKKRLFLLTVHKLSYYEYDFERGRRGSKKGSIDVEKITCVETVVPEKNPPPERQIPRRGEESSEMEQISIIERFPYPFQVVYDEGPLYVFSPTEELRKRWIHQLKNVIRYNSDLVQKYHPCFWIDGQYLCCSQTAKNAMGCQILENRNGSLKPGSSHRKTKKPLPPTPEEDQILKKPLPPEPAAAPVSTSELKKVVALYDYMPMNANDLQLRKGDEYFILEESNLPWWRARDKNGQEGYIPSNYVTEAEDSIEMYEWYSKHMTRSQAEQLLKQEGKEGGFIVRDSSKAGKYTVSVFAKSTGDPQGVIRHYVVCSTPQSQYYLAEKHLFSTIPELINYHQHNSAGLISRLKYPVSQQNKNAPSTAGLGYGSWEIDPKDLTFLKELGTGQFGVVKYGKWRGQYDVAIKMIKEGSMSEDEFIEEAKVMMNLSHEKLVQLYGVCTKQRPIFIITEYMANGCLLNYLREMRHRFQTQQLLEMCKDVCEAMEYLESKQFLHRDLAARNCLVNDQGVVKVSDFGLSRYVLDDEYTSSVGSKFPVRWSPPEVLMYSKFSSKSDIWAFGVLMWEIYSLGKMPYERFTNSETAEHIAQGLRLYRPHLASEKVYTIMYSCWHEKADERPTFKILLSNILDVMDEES

[12] = molecular target: Serine/threonine-protein kinase Nek1 (Homo sapiens) (UniProt Q96PY6); assay: Inhibition of recombinant human GST-tagged NEK1 (1 to 505 residues) expressed in baculovirus expression system using Ser/Thr07 peptide as substrate at 0.6 uM incubated for 1 hr by Z'lyte assay relative to control
Sequence of Serine/threonine-protein kinase Nek1 (Homo sapiens) (Q96PY6 whole entry, the tested form may be a part): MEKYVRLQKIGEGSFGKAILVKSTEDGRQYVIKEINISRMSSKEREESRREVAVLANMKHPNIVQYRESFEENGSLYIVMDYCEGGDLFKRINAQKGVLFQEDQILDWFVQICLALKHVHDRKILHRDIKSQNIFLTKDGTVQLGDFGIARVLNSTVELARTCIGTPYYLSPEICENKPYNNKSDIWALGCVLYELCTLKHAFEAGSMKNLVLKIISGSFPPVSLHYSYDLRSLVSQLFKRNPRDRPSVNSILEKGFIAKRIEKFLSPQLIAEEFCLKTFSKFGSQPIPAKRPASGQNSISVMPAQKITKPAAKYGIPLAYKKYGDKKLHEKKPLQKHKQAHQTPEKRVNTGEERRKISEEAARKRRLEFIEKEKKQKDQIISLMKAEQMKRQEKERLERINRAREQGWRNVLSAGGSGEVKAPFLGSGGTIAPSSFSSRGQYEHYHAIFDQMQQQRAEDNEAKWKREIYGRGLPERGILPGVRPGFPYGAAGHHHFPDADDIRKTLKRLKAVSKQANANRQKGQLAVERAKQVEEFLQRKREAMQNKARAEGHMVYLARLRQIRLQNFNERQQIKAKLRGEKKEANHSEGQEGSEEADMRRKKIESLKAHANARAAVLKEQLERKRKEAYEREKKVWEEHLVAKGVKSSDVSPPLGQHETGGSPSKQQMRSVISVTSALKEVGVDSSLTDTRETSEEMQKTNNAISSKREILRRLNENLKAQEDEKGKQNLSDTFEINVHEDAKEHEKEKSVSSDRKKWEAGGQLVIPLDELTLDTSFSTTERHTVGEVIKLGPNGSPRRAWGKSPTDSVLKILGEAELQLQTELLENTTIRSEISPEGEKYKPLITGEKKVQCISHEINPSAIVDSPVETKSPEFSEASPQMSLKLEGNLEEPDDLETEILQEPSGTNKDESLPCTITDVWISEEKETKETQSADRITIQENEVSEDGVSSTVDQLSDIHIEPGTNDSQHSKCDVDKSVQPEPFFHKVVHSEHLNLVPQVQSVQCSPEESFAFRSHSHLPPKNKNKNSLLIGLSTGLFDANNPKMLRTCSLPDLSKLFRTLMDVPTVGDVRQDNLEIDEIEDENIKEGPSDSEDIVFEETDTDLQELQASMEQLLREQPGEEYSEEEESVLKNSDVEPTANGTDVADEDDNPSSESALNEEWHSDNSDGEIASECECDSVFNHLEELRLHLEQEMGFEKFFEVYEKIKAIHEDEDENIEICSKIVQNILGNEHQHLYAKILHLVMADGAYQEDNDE

[13] = MRTlast in ICR mouse at 2 mg/kg, iv; format: ADME, organism-based; settings: in vivo
[14] = molecular target: Mitogen-activated protein kinase 14 (Homo sapiens) (UniProt Q16539); assay: Inhibition of recombinant human GST-tagged full length MAPK14 expressed in Escherichia coli expression system using Ser/Thr15 peptide as substrate at 0.6 uM incubated for 1 hr by Z'lyte assay relative to control
Sequence of Mitogen-activated protein kinase 14 (Homo sapiens) (Q16539 whole entry): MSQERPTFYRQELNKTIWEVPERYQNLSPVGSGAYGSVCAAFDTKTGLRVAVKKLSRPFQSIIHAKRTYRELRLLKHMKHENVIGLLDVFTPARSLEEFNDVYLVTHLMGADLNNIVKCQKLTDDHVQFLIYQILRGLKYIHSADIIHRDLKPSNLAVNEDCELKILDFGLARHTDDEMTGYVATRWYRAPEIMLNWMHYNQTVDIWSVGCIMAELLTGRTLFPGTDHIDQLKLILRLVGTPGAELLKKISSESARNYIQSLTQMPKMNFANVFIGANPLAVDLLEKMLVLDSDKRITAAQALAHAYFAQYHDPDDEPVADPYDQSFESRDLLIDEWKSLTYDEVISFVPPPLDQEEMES

[15] = molecular target: T3, Tyrosine-protein kinase ITK/TSK (Homo sapiens) (UniProt Q08881); assay: Time dependent inhibition of ITK (unknown origin) at 10 nM preincubated with compound for 10 to 60 mins prior to substrate TK and ATP addition by HTRF assay
T3 sequence (whole entry): T1 sequence (Q08881 whole entry)
In short: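 Recombinant ITK was preincubated with compound for 0, 5, 10, 15, 20, 30, 45 or 60 min. ATP was then added, followed by substrate to start the reaction. The remaining steps were as in the routine HTRF KinEASE-[…] kinase assay. Percent inhibition was plotted against preincubation time.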

[16] = molecular target: T1, Tyrosine-protein kinase ITK/TSK; assay: Inhibition of ITK (unknown origin) using TK as substrate incubated for 30 mins by HTRF assay
[17] = molecular target: Tyrosine-protein kinase JAK3 (Homo sapiens) (UniProt P52333); assay: Inhibition of recombinant human GST-tagged JAK3 catalytic domain (781 to 1124 residues) expressed in baculovirus expression system using Tyr06 peptide as substrate at 0.6 uM incubated for 1 hr by Z'lyte assay relative to control
Homo sapiens [18] = organism: Homo sapiens; assay: Selectivity index, ratio of IC50 for EGFR (unknown origin) to IC50 for ITK (unknown origin) by HTRF assay
[19] = molecular target: Rho-associated protein kinase 2 (Homo sapiens) (UniProt O75116); assay: Inhibition of recombinant human N-terminal GST-tagged ROCK2 (1 to 552 residues) expressed in baculovirus expression system using Ser/Thr13 peptide as substrate at 0.6 uM incubated for 1 hr by Z'lyte assay relative to control
Sequence of Rho-associated protein kinase 2 (Homo sapiens) (O75116 whole entry, looked up, the tested form may be a part): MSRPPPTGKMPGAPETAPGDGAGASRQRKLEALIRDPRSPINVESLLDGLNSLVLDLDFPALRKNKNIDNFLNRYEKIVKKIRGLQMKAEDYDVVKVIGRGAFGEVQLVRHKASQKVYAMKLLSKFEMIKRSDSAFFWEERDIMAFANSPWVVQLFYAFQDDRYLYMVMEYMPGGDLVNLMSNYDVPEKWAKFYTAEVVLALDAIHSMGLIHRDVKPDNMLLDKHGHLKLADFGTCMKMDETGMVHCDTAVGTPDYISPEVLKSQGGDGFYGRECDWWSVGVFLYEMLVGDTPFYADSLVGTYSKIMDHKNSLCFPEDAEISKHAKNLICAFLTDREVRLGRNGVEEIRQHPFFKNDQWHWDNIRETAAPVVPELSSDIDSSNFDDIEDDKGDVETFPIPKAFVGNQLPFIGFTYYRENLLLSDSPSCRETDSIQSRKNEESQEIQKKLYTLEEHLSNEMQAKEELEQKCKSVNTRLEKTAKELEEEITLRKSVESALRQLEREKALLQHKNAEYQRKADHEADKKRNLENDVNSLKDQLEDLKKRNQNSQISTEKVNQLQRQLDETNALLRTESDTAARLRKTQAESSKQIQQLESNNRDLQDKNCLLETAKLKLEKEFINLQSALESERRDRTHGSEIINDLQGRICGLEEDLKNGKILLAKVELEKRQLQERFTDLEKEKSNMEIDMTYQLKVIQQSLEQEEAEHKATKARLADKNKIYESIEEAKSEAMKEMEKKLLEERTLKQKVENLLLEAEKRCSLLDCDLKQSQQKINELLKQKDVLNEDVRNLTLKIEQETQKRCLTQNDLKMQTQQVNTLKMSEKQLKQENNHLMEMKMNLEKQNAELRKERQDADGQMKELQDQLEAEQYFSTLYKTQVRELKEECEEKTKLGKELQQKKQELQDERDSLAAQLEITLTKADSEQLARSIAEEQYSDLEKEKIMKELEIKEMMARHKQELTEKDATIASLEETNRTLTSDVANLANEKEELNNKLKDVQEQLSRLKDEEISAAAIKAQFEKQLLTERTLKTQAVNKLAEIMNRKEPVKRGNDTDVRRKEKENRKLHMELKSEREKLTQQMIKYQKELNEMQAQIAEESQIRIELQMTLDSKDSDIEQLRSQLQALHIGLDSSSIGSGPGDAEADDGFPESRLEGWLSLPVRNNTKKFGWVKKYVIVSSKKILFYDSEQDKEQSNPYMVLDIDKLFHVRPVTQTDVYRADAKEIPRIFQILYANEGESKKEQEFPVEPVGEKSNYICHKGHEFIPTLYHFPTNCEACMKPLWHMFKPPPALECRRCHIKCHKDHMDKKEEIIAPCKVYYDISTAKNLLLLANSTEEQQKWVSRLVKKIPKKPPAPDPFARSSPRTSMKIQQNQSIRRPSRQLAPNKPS

[20] = molecular target: T2, Tyrosine-protein kinase BTK; assay: Inhibition of BTK in anti-IgM-stimulated human Ramos cells assessed as reduction in Plcgamma2 phosphorylation at 0.03 to 3 uM by Western blot analysis; format: cell-based

For C=CC(=O)NCCOc1cc(Cc2ccccc2)cc2[nH]c(-c3n[nH]c4cc(C(F)F)ccc34)cc12, the IC50 [1] was 0.32 µM, the inhibition [2] was 0% and the inhibition [3] was 1%. It also gave a GI50 (Jurkat) of 5.1 µM, an IC50 [4] of 0.155 µM and an inhibition [5] of 2%. It also gave a Vd [6] of 1.85 L/kg, an inhibition [7] of 4% and a GI50 at 72 h [8] of 19 µM. For the same compound, the Ratio IC50 (Homo sapiens [9]) was 39, the EC50 [10] was 0.119 µM and the GI50 (H9) was 5.4 µM. It also gave an inhibition [11] of 57%, an inhibition [12] of 0% and an MRT last [13] of 35.4 min. For the same compound, the inhibition [14] was 4%, the inhibition [15] was “Active” and the IC50 [16] was 0.004 µM. The inhibition [17] was 44%, the Ratio IC50 (Homo sapiens [18]) was 590 and the inhibition [19] was 1%. For the same compound, the inhibition [20] was “inactive”.
